Measurements taken from ChEMBL document CHEMBL4725242, “Discovery of GS-9688 (Selgantolimod) as a Potent and Selective Oral Toll-Like Receptor 8 Agonist for the Treatment of Chronic Hepatitis B” (J Med Chem, 2020).
Calls of active or inactive are those of the source.

What was measured:
Homo sapiens = organism: Homo sapiens; experiment: Selectivity ratio of EC50 for TLR7 in human cryopreserved PBMC assessed as induction of IFNalpha production to EC50 for TLR8 in human cryopreserved PBMC assessed as induction of IL-12p40 production
Summary of the method: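 Cryopreserved healthy-donor human PBMC, recovered 2 h at 37°C/5% CO2, then 100k cells/well in RPMI/10% FBS exposed 24 h at 37°C to a 10-point half-log dilution series (0.5% final DMSO). Supernatant IFNα-2a quantified by MSD electrochemiluminescence immunoassay. Normalized to 10 µM GS-9620 positive and DMSO negative controls; EC50 from 4-parameter logistic fit. For the ratio, divided by the IL-12p40 EC50 from the same PBMC screen.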

[1] = AUC (infinity) in Beagle dog at 0.5 mg/kg, po administered via gavage by HPLC-MS analysis; assay type: ADME, organism-based, Canis lupus familiaris; set-up: route oral, time infinity, dose 0.5 mg/kg; details: in vivo
Summary of the method: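 Oral dosing in 2% ethanol/40% PEG 300/58% 0.01N HCl: Sprague Dawley rats 5 mg/kg, beagle dogs 0.5 mg/kg, cynomolgus monkeys 3 mg/kg.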

[2] = Drug excretion in bile duct-cannulated Sprague-Dawley rat bile; assay type: ADME; details: in vivo
[3] = molecular target: T1, Toll-like receptor 9 (Homo sapiens) (UniProt Q9NR96); experiment: Agonist activity at human TLR9 expressed in HEK293 cells assessed as increase in NF-kappaB activation up to 10 uM incubated for 18 hrs by quanti-blue SEAP reporter gene assay; assay type: cell-based; details: dose microM <=10, time […]
T1 sequence (whole entry): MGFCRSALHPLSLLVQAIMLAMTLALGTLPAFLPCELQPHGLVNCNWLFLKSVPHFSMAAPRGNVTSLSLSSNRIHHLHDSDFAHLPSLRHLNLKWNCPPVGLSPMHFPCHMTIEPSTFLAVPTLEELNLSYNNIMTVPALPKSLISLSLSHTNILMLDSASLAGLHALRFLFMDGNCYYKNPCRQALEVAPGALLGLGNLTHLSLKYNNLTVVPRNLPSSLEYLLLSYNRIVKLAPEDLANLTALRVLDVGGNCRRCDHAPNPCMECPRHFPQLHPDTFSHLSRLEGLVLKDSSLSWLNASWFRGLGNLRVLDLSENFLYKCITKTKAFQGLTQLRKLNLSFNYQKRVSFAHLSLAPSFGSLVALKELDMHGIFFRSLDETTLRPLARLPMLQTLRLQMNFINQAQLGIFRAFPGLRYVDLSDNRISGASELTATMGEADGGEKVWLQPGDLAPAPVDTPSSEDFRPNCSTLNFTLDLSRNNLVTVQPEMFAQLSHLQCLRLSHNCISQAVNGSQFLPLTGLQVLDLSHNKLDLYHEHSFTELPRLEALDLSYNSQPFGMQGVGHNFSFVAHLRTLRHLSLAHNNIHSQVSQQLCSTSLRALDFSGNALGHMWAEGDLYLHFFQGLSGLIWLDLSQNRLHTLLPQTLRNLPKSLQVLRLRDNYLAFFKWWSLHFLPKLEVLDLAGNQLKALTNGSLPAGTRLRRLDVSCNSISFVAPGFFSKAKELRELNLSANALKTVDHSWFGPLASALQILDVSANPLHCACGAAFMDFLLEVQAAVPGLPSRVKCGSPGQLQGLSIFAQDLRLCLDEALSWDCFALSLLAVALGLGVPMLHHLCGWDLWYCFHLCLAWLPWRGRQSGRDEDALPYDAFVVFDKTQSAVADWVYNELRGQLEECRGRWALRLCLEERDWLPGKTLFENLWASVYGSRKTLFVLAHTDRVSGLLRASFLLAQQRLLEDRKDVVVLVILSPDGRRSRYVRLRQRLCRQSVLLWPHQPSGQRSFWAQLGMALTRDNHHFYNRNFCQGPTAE
Summary of the method: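 HEK293 cells stably expressing individual human TLRs or other innate immune receptors, used as reporter gene assays. Minimum effective concentration defined as the level giving a 3-fold rise over background.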

- Ratio EC50 (Homo sapiens): > 185
- AUC(0-inf) [1]: 0.0118 µM·h
- Drug excretion [2]: Active
- Activity [3]: inactive
SMILES: CCCC[C@](C)(CO)Nc1nc(N)nc2cc(F)cnc12 [SELGANTOLIMOD]
